Compounds with a hit are over-represented: about 4.6% of the library has one in this group of screens.
CHO parental Ca – signal in parental CHO cells, OX1R antagonist counter-screen. parental CHO-K1, ATP-induced calcium, Fluo-8 fluorescence. inhibition, % at 5.6 µM. 330,000 compounds, 0.63% hits. AID 463079;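 active = inhibition above that plate's mean sample inhibition plus 3 SD, cut at about 26% in these data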;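 also: 0% = ATP-challenged DMSO wells and 100% = DMSO wells without ATP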
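Measured by: calcium-sensitive Fluo-8 fluorescence / Test system: CHO parental line / Controls: ATP-challenged DMSO wells low, unchallenged DMSO wells high / Measure: % inhibition / Compound: single nominal dose of 5.6 µM per compound / Replicates: single well per compound, no replicates / Reagent: ATP as calcium-mobilizing challenge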
OX1R antag-1 – antagonists of human orexin 1 receptor | AID 434989 | CHO/OX1R cells, Fluo-8 calcium fluorescence, orexin A | 330,000 compounds, 0.43% hits | O43613 | inhibition, % at 5 µM;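 active = inhibition above its plate's threshold, mean inhibition of all tested compounds on the plate plus 3 SD, cut at about 37% in these data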;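 also: 0% = orexin A challenge wells and 100% = SB-334867-A antagonist wells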
TAAR1 antag – antagonists of human TAAR1; inhibition, % at 3 µM; CHO RD-HGA16 TAAR1, Fluo-8 calcium fluorescence, antagonist; 360,000 compounds, 1.5% hits;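 active = inhibition above a per-plate cutoff, the mean inhibition of test compounds on that plate plus 3 SD, cut at about 49% in these data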;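 also: 0% = DMSO plus EC80 beta-PEA response and 100% = DMSO alone without agonist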
Target sequence (Q96RJ0 whole entry, looked up): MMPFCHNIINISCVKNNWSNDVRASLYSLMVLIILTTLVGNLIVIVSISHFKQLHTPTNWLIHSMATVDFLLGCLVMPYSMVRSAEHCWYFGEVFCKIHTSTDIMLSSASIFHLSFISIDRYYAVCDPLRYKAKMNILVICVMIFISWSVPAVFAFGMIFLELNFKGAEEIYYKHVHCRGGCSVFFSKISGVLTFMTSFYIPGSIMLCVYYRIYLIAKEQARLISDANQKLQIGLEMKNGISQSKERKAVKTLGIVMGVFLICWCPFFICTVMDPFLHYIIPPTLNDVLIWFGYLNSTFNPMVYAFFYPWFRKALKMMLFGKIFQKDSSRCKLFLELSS
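Test system: RD-HGA16 CHO cells with stable hTAAR1 and Gα16 / Probe or stimulus: EC80 β-phenethylamine stimulus / Times: seeding 17-24 h prior, 75-min 37 °C, 30-min RT dye loading / Detection: Fluo-8 calcium-sensitive fluorescence / Read-out basis: % inhibition scaled between DMSO and EC80 PEA controls / Repeats: singlicate, one well per test compound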
TAAR1 ag – agonists of human TAAR1. 360,000 compounds, 0.99% hits. CHO RD-HGA16 TAAR1, Fluo-8 calcium fluorescence; vehicle wells 0%, saturating PEA agonist 100%. activation, % at 3 µM. Q96RJ0;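 active = activation above the mean activation of all test compounds in the run plus 3 SD, cut at about 38% in these data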
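Test system: RD-HGA16 (CHO) cells co-expressing Gα16 and hTAAR1; dosing: one-point dosing at 3 µM (nominal); timing: 17-24 h seeding, 75 min 37 °C dye, 30 min RT; signal: kinetic Fluo-8 calcium fluorescence; read-out basis: % activation relative to PEA EC100 response; controls: DMSO and PEA EC100; replicates: n 1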
OX1R antag-2 – blocks the human orexin 1 receptor; inhibition, % at 6.6 µM; AID 485270; O43613; OX1R-expressing cells, FRET antagonist read-out; 330,000 compounds, 1.8% hits; in the data active = inhibition mostly above about 38%, no sharp cut-off; inactive = mostly below about 40%;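 also: 0% = agonist challenge alone and 100% = reference antagonist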
GPR7 antag – blocks human GPR7 receptor signaling. GPR7-expressing cells, fluorescence antagonist assay. inhibition, % at 4.4 µM. 290,000 compounds, 1.1% hits. P48145; in the data active = inhibition above about 16%, passing the limit was not always enough;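 also: cells stimulated with the agonist NPW; 0% = agonist with vehicle and 100% = vehicle without agonist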
An asterisk follows results filed as active; · = no result given.

SMILES	CHO parental Ca	OX1R antag-1	TAAR1 antag	TAAR1 ag	OX1R antag-2	GPR7 antag
C[C@]12c3[nH]c4ccccc4c3CCN1C(=O)C(CC(=O)NCCc1ccccn1)C[C@@H]2C(=O)N1CCOCC1 (stereo not given in full)	-8	6	-14	4	0	·
CN(CC(=O)Nc1ccccc1Br)C(=O)COc1ccc2ccccc2c1	-16	1	-14	10	41*	·
O=C1C(Cl)=C(NCCN2CCOCC2)C(=O)c2ccccc21	2	1	19	33	61*	-6
CCOC(=O)c1cc2ccccc2n1C1CCN(CCc2ccccc2)CC1	·	·	46	32	·	·
CCCCNc1c(-c2ccc(F)cc2)nc2nc(C)cc(C)n12	·	·	-8	3	·	·
CCOc1ccc(-c2nc(CSCC(=O)N3CCN(C(=O)c4ccco4)CC3)c(C)o2)cc1	-18	-30	-13	0	6	-5
Cc1cccc2c1-c1sc(C(=O)Nc3cccnc3)cc1CO2	-28	34	19	5	56*	3
O=C(Cc1ccc(NC(=O)C2CCN(C(=O)C3CCCC3)CC2)cc1)Nc1ccc(C(=O)N2CCOCC2)cc1	·	·	-11	5	·	·
COc1ccc(CN(C)CC(O)COc2ccc(-c3ccccc3)cc2)cc1OC (stereo not given)	-10	-7	-14	17	5	5
COc1ccc(CN2C(=O)[C@H]3Cc4c([nH]c5ccccc45)C(C)(C)N3C2=O)cc1	-7	-3	56*	18	12	·
C[C@@H]1CN([C@@H](C)CO)C(=O)c2cc(NC(=O)C3CC3)ccc2O[C@@H]1CN(C)Cc1ccc(Cl)c(Cl)c1	-30	-24	19	8	3	·
CSCCC(NS(=O)(=O)c1ccc2c(c1)OCCO2)C(=O)N(C)Cc1ccccc1F (stereo not given)	-18	-19	55*	31	9	·
Cc1ccc(CNC(=O)CN(C)S(=O)(=O)c2cccc3nsnc23)cc1	-21	-19	-21	13	71*	-1
CCOc1ccccc1NC(=O)N1CCc2ccccc2C1	-21	-29	4	41*	29	-7
OC(c1cccc(Cl)c1)c1nc(-c2ccoc2)cs1 (stereo not given)	·	·	-19	3	·	·
O=c1ccsn1Cc1ccccc1	-15	-7	37	44*	23	7
CCN(CC(=O)Nc1c(F)cccc1F)C(=O)Cc1c(C)nc2ccccc2c1C	-18	-12	-4	1	1	·
CCOC(=O)c1cnn(-c2ccccc2)c1-n1cccc1C(=O)C(=O)Nc1ccccc1	-17	-22	2	1	14	-3
COc1ccc(S(=O)(=O)N2CCN(C(=O)c3cc(-c4ccc(Br)cc4)n[nH]3)CC2)cc1OC	23	24	62*	10	15	-6
O=C(O)Cn1cc(/C=c2/sc3nc4ccccc4n3c2=O)c2ccccc21	-12	19	8	5	59*	16
CC(=O)c1ccc(OCC(O)COc2ccc(C(C)=O)cc2)cc1	-1	-13	21	-1	13	5
O=C(NCc1ccccc1)C(c1cccs1)N(Cc1cccs1)C(=O)c1cnccn1 (stereo not given)	-15	-12	50*	17	29	-8
O=S(=O)(c1ccc2c(c1)OCCO2)N1CCN(c2ncnc3sccc23)CC1	40*	20	13	10	61	14
CCOC(=O)c1c(C)[nH]c(C(=O)COC(=O)C2CC(=O)N(Cc3ccccc3)C2)c1C (stereo not given)	-8	-7	8	9	5	-1
CN(C)CCOc1ccc(-c2c(-c3ccccc3)sc3ccccc23)cc1	49*	64*	42	27	10	·
O=[N+]([O-])c1ccc2nc(-c3ccncc3)[nH]c2c1	-9	-5	-23	2	17	-18

From PubChem
